The text below walks through data of ChEMBL document CHEMBL1149310, “A screening library for peptide activated G-protein coupled receptors. 1. The test set” (J Med Chem, 2004).

This test concerns the target Melanin-concentrating hormone receptor 1 (Rattus norvegicus, UniProt P97639). Kind of test: Binding affinity to rat MCH1 receptor. An outline of the steps:
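Membranes from mammalian cells stably transfected with rat MCH1 receptor, prepared by nitrogen cavitation (900 psi, ice, 30 min) and differential centrifugation (800g, then 38 000g). Radioligand competition at equilibrium in 50 mM HEPES pH 7.0, 10 mM MgCl2, 2 mM EGTA. Hits were taken to 12-point dose-response curves to derive Ki. Bound and free were separated by filtration over PEI-treated GF-C filters and counted by scintillation.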

pKi: −log10 of the molar value.

What is called pKi is the Ki on a negative log10 scale, so that one unit is a factor of ten.

Melanin-concentrating hormone receptor 1, sequence (P97639 whole entry): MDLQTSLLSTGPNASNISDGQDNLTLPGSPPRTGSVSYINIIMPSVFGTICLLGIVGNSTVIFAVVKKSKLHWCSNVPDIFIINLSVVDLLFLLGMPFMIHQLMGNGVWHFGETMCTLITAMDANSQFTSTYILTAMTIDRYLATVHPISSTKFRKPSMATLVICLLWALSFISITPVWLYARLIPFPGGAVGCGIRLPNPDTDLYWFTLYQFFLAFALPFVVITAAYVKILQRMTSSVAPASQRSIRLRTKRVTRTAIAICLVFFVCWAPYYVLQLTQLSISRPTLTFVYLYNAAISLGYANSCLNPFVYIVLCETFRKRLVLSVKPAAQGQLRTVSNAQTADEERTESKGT

The compound `O=C(Cc1csc2ccccc12)NC[C@@H]1CCCN1Cc1ccc(Cl)c(Cl)c1` gave a pKi of 5.22.

Take `O=C(CCCc1ccccc1)NC[C@@H]1CCCN1CCc1ccccc1`: the pKi was less than 5.00.

The compound `O=C(CCc1ccccc1)NC1CCN(Cc2ccc(Cl)c(Cl)c2)C1` (centres undefined) showed a pKi of less than 5.00.

In turn, `O=C(CCCc1ccccc1)NC[C@H]1CCCN1CCc1ccccc1` showed a pKi of 5.51.

As for `O=C(Cc1ccccc1)NC1CCN(CCc2ccccc2)C1` (centres undefined), the pKi is less than 5.00.

For the compound `O=C(Cc1ccccc1)NC1CCN(Cc2ccc(Cl)c(Cl)c2)C1` (centres undefined), the pKi is 6.01.

As to `O=C(Cc1ccc(Oc2ccccc2)cc1)NC1CCN(Cc2ccc(Cl)c(Cl)c2)C1` (centres undefined), the pKi is 6.29.

In turn, `Clc1ccc(-c2ccc(CNC3CCN(CC(c4ccccc4)c4ccccc4)C3)o2)cc1` (centres undefined) showed a pKi of 5.77.

As to `CC(CCN1CCC(NCc2ccc(-c3ccc(Cl)cc3)o2)C1)CC(C)(C)C` (centres undefined), the pKi was 5.30.

In turn, `O=C(Cc1csc2ccccc12)NC[C@H]1CCCN1Cc1ccc(Cl)c(Cl)c1` gave a pKi of 5.01.

`O=C(Cc1ccccc1)NC1CCN(Cc2ccccc2)C1` (centres undefined): the pKi was less than 5.00.

`O=C(Cc1csc2ccccc12)NC1CCN(Cc2ccc(Cl)c(Cl)c2)C1` (centres undefined) showed a pKi of 6.44.

On to `O=C(Cc1ccc2c(c1)OCO2)NC1CCN(Cc2ccc(Cl)c(Cl)c2)C1` (centres undefined), for which the pKi was 6.20.

Regarding `COCC1=C(C(=O)OC)[C@H](c2ccc(F)c(F)c2)N(C(=O)NCCCN2CCC(c3cccc(NC(C)=O)c3)CC2)C(=O)N1` [SNAP-7941], the pKi was 8.70.
